Measured values published in publication PMC6688905 (Journal of medicinal chemistry, 2018).
“Also recorded” adds a separate entry of the source.

Columns and labels:
[1] = NMR-based reactivity of electrophile toward Nα-acetyl lysine; assay type: physicochemical; details: 100 mM phosphate buffer pH 7.4, ten-fold excess of N^α-acetyl lysine, 25 °C
aurora kinase A (AURKA) = biological target: T1, aurora kinase A (AURKA) (Homo sapiens, UniProt O14965); assay: KINOMEscan kinase selectivity panel; assay type: binding; details: 1 μM
T1 sequence (O14965 1-403): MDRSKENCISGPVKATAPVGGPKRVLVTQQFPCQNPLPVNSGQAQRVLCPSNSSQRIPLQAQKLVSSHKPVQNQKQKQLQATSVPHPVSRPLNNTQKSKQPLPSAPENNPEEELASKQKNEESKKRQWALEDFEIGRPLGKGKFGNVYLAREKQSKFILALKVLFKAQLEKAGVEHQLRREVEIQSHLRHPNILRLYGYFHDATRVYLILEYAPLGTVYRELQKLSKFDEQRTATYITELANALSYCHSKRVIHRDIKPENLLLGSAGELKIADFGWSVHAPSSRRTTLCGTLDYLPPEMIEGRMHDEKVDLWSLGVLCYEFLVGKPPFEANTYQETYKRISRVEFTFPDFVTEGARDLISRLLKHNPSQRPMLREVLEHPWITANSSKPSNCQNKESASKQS

[2] = behaviour in buffer at higher concentrations; assay type: physicochemical
[3] = system: National Cancer Institute 60-cell line panel; assay: NCI 60-cell line anticancer screen; assay type: cell-based; details: read-out: GI50 values
In short: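 Cancer cell lines covering leukemia, non-small cell lung, colon, CNS, melanoma, ovarian, renal, prostate and breast were tested with 5-point dose-response curves, top concentration 50 μM. GI50, TGI and LC50 were calculated from the curves.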

[4] = biological target: c-Jun N-terminal kinase 2 (JNK2) (Homo sapiens, UniProt P45984); assay: KINOMEscan kinase selectivity panel; assay type: binding; details: 1 μM
PI3Kα (p110α/p85α) = PI3Kα (p110α/p85α) (Homo sapiens, UniProt P42336); assay: MS timecourse for covalent modification of PI3K; details: 4 μM neolymphostin A with 2 μM PI3Kα
[5] = system: AKT phosphorylation (Ser473, Thr308) in EGF-stimulated HeLa cells; assay: PI3K inhibition in live cells, Western blot of AKT phosphorylation; assay type: cell-based; details: serum-starved HeLa cells, 10 min pretreatment, EGF stimulation
In short: (§1)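 HeLa cells were serum-starved overnight, then pretreated 10 min with test compound at the indicated concentrations and stimulated with 10 ng mL−1 EGF for 5 min. Cells were lysed in boiling SDS sample buffer and protein was quantified at 660 nm. Equal protein was run on SDS-PAGE, Western-blotted with ECL detection, and probed for AKT, pAKT Ser473/Thr308, ERK1/2, pERK1/2 Thr202/Tyr204, EGFR, pEGFR Tyr1068 and GAPDH.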

PI3Kα = PI3Kα (Homo sapiens, UniProt P42336); assay: KINOMEscan kinase selectivity panel; assay type: binding; details: 1 μM
aurora kinase B (AURKB) = aurora kinase B (AURKB) (Homo sapiens, UniProt Q96GD4); assay: KINOMEscan kinase selectivity panel; assay type: binding; details: 1 μM
[6] = biological target: c-Jun N-terminal kinase 1 (JNK1) (Homo sapiens, UniProt P45983); assay: KINOMEscan kinase selectivity panel; assay type: binding; details: 1 μM
[7] = system: EGFR and ERK1/2 phosphorylation in EGF-stimulated HeLa cells; assay: PI3K inhibition in live cells, Western blot of EGFR and ERK1/2 phosphorylation; assay type: cell-based; details: serum-starved HeLa cells, 10 min pretreatment, EGF stimulation
In short: as §1

[8] = biological target: c-Jun N-terminal kinase 3 (JNK3) (Homo sapiens, UniProt P53779); assay: KINOMEscan kinase selectivity panel; assay type: binding; details: 1 μM
[9] = biological target: T2, Polo-like kinase 4 (PLK4) (Homo sapiens, UniProt O00444); assay: KINOMEscan kinase selectivity panel; assay type: binding; details: 1 μM
T2 sequence (O00444 1-970): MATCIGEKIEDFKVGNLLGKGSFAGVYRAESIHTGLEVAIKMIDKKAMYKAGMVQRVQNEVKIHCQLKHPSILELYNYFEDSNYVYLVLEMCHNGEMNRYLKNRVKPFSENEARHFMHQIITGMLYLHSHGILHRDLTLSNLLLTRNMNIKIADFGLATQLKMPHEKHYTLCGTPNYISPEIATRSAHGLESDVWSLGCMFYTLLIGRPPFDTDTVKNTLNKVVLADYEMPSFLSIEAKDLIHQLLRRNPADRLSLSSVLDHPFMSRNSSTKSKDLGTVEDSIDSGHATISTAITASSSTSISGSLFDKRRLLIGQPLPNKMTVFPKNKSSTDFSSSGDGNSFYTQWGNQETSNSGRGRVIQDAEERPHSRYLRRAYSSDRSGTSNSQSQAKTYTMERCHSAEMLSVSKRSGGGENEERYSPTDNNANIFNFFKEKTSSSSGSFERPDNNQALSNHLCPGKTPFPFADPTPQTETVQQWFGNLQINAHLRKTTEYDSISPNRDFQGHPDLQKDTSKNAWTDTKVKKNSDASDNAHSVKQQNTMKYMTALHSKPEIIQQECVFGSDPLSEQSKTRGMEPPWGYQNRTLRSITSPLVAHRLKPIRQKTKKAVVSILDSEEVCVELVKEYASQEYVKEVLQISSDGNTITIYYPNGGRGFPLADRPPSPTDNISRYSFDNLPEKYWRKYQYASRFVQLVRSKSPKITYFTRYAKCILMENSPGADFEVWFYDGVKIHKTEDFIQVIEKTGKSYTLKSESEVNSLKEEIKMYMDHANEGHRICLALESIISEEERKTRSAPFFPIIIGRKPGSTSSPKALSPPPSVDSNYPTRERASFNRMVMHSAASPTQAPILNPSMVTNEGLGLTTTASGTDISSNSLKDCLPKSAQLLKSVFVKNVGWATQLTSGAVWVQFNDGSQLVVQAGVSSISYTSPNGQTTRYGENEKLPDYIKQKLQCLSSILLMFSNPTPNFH

Sequence of c-Jun N-terminal kinase 3 (JNK3) (P53779 whole entry): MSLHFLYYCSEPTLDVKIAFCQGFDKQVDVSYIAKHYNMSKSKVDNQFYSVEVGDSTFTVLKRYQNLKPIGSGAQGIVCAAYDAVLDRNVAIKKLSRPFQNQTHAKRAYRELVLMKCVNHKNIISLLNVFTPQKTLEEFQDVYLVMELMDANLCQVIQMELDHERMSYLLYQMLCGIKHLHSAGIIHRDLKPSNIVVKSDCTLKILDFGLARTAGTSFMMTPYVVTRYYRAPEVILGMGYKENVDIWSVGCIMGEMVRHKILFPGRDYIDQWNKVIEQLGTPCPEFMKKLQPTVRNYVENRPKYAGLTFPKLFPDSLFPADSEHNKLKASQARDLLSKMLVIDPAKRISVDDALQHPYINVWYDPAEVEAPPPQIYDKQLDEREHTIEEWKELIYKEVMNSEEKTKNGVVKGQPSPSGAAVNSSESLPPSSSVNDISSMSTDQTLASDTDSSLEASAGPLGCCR
Sequence of PI3Kα (P42336 whole entry): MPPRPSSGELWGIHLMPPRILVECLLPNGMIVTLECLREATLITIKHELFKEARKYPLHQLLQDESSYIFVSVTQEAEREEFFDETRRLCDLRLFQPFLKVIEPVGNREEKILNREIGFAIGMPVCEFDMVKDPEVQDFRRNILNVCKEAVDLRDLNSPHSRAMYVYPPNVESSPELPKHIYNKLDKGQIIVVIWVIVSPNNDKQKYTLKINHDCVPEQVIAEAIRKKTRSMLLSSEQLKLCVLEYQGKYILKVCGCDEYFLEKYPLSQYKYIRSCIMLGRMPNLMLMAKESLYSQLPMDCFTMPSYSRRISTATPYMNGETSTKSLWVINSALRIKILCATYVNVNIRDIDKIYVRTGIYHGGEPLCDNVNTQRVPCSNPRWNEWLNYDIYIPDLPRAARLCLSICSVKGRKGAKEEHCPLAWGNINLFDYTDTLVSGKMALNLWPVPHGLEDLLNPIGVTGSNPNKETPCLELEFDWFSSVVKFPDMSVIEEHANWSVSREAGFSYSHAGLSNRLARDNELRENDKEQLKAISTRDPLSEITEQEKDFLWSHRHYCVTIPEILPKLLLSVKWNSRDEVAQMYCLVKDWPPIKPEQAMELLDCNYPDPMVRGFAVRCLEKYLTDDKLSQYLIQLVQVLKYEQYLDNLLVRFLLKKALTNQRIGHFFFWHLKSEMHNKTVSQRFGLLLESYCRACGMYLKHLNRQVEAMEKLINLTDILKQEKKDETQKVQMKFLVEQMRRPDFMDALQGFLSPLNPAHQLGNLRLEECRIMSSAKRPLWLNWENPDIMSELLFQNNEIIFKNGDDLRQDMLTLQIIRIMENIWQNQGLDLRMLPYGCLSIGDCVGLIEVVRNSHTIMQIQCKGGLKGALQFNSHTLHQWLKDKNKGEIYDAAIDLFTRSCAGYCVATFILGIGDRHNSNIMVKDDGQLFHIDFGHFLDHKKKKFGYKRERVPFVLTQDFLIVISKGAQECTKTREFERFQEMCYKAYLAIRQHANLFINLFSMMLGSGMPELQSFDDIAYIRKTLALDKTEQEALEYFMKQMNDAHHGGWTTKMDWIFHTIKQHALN
Sequence of PI3Kα (p110α/p85α) (P42336 whole entry, species assumed): as the sequence (P42336 whole entry) above
Sequence of PI3Kα (p110α/p85α) (P27986 whole entry partner, species assumed): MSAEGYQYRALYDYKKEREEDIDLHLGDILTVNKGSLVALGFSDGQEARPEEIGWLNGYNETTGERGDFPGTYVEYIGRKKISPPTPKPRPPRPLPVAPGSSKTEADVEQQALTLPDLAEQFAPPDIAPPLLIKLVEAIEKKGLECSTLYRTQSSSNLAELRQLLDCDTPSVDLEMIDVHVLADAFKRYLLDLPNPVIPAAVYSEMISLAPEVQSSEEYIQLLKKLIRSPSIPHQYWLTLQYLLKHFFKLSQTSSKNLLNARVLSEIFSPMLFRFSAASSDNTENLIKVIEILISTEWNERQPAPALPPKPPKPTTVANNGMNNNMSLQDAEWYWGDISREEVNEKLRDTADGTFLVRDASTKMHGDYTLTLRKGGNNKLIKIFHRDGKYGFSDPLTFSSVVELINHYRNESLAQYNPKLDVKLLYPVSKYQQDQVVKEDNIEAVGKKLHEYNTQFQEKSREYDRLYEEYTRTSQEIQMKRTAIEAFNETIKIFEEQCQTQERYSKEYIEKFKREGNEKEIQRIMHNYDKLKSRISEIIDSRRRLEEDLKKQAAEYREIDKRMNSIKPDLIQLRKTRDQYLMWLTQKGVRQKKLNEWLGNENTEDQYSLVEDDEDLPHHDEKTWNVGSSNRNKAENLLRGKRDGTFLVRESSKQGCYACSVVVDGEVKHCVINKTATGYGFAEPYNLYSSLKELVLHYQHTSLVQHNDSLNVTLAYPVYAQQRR
Sequence of c-Jun N-terminal kinase 1 (JNK1) (P45983 whole entry): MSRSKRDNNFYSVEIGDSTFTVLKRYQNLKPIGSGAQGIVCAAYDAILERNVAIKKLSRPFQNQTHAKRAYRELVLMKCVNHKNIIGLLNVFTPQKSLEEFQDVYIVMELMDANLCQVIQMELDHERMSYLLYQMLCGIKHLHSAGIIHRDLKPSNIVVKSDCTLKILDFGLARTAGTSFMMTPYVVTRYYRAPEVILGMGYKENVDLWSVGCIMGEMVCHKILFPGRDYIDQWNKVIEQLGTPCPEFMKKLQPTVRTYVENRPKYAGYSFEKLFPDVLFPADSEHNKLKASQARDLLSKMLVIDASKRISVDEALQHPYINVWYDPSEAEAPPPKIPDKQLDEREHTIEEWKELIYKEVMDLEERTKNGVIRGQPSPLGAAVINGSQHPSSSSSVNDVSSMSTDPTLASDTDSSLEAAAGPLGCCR
Sequence of aurora kinase B (AURKB) (Q96GD4 whole entry): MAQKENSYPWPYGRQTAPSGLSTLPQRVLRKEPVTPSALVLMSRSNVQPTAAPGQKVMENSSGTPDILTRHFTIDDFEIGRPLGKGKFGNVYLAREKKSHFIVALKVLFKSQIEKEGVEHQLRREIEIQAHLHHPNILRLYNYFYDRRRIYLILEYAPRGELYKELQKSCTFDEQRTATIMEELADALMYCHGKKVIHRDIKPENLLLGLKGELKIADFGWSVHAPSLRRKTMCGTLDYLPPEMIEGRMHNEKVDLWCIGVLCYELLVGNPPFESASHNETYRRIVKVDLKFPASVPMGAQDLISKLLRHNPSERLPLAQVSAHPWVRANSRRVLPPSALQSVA
Sequence of c-Jun N-terminal kinase 2 (JNK2) (P45984 whole entry): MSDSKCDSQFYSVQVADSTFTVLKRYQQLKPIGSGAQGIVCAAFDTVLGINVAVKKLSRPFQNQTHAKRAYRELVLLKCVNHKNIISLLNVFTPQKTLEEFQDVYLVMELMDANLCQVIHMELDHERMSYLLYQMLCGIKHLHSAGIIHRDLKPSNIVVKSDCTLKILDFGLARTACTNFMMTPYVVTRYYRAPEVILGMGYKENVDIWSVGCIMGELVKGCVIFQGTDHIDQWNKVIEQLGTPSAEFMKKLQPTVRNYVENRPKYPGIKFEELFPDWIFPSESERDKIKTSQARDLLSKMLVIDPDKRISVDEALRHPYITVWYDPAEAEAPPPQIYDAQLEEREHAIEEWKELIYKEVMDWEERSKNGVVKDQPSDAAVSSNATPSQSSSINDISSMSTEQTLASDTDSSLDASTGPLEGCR

CO/C=C/C(=O)c1ccccn1 [compound 6, (E)-3-methoxy-1-(pyridin-2-yl)prop-2-en-1-one]
reaction with N^α-acetyl lysine [1]: no reaction was observed

CO/C=C/C(=O)c1cc2c3c(c(N)cc(NC(=O)C(C)C)c3n1)N=C2 [neolymphostin, neolymphostin A]
% vs. control (aurora kinase A (AURKA)): 1.5% | solubility behaviour [2]: appears to aggregate and “crash out” of solution at higher concentrations in buffer | GI50 [3]: 6 to 840 nM | % vs. control [4]: 0.15% | time to complete covalent modification of the kinase (PI3Kα (p110α/p85α)): ≤ 2 min | effect on AKT phosphorylation [5]: blocked phosphorylation of AKT at S473 and T308 | % vs. control (PI3Kα): 0% | % vs. control (aurora kinase B (AURKB)): 1.9% | % vs. control [6]: 0.25% | effect on EGFR or ERK1/2 phosphorylation [7]: did not affect phosphorylation of EGFR or ERK1/2; also recorded: no apparent effect | % vs. control [8]: 0.2% | % vs. control [9]: 0.95%

CC(C)C(=O)Nc1cc(N)c2c3c(cc(C(=O)CCO)nc13)C=N2 [neolymphostinol]
effect on AKT phosphorylation [5]: largely unaffected

COC[C@H]1OC(=O)c2coc3c2[C@@]1(C)C1=C(C3=O)[C@@H]2CCC(=O)[C@@]2(C)C[C@H]1OC(C)=O [wortmannin, reference compound]
effect on AKT phosphorylation [5]: blocked phosphorylation of AKT on Ser473 and Thr308 | effect on EGFR or ERK1/2 phosphorylation [7]: without affecting phosphorylation of EGFR or ERK1/2
